These results are taken from paper PMC11588060 (Proceedings of the National Academy of Sciences of the …, 2024).

The subject of assay [1] is SfnG. To be noted: cited from earlier work.
The target in assay [2] is SsuD. Particulars: read-out: KD for FMN binding; E. coli SsuD; cited from earlier work.
Assay [3] deals with T1, SfnG (Pseudomonas fluorescens, UniProt Q3KC85).
T1 sequence (Q3KC85 1-364): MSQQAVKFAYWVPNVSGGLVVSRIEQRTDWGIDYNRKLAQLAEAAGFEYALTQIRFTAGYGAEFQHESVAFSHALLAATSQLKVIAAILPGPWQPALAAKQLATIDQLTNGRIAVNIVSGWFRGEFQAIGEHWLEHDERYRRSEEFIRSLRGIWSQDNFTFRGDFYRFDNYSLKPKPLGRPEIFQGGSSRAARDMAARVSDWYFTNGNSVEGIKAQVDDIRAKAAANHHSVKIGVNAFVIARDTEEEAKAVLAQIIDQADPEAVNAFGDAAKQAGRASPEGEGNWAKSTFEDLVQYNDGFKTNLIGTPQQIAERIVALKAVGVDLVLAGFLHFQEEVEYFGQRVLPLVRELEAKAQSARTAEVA
The experiment in a line: Surface plasmon resonance flavin binding assay, SfnG captured on NTA sensor chip.

Assay [4] has as its target T2, MsuE (Pseudomonas fluorescens, UniProt Q3K9A2).
T2 sequence (Q3K9A2 1-187): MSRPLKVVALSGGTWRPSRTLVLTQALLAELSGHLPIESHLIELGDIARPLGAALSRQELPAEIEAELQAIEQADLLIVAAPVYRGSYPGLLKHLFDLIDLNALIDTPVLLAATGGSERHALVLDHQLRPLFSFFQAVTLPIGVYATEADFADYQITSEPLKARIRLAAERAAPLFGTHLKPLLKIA
Put plainly: Fluorometric equilibrium titration of MsuE with oxidized FMN. The assay is classed as binding. In short, it runs like this:
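Recombinant P. fluorescens enzyme titrated at equilibrium with oxidized FMN, binding followed by intrinsic protein fluorescence on a spectrofluorometer. FMN range: 0.2 µM to 400 µM for MsuC and MsuD, 0.033 µM to 260 µM for MsuE. The fit gave KD, total enzyme and R2. Values are ±SD from three assay replicates.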

The target in assay [5] is T1, SfnG. The experiment in a line: Mixed dialkylsulfone monooxygenation endpoint assay. In kind it is biochemical. Particulars: 1 mM substrate, 8 µM SfnG, 1 µM MsuE, 500 µM NADH, 2 µM FMN, 30 °C, 80 min.

Structures can show the parent of a compound that is named as a salt. Where two headings read alike, the source gives them in different places.

As to `C[S+](C)[O-]` [DMSO], in assay [1], the “SfnG activity against the compound” value is reported as “not active”.

Regarding `Cc1cc2nc3c(=O)[nH]c(=O)nc-3n(C[C@H](O)[C@H](O)[C@H](O)COP(=O)(O)O)c2cc1C` [FMN, riboflavin 5´-monophosphate sodium salt], the Kd in assay [2] was 10 µM; in assay [4] it was 0.54 ± 0.06 µM. The koff in assay [3] stood at 0.42 s⁻¹; in assay [3] (read-out: koff rate constant with DMSO2 in the running buffer) it was 0.00836 s⁻¹. Besides, in assay [3] (FMN binding to SfnG, with 1% (v/v) DMSO versus without), the “fold decrease in KD by SPR with 1% (v/v) DMSO in the running buffer” value was 2.7 fold.

`CCS(=O)(=O)CC` [diethylsulfone]: the “product(s) of conversion by SfnG (1H NMR endpoint assay)” value in assay [5] is given as “ethanesulfinate”.
